Experimental findings from ChEMBL document CHEMBL3045883, “Antifungal effects of different organic extracts from Melia azedarach L. on phytopathogenic fungi and their isolated active components” (J Agric Food Chem, 2003) are described below.

Experiment [1] relates to Fusarium verticillioides. The experiment in a line: Fungistatic activity against Fusarium verticillioides after 48 hr by broth microdilution method. It is filed as functional. The essentials:
(§1)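 Broth microdilution: F. verticillioides conidia, 4 days old, from a monosporic culture, in glucose-mineral salts medium at 1 × 10^5 conidia/mL. Pure compounds in DMSO added to wells in duplicate ([…]; final DMSO 2–4%). Controls were spore wells with or without DMSO. Percent growth (0–100) scored visually by inverted light microscope, always by the same operator. IC50 derived by Probit analysis.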
On the technique in general: Broth dilution looks for growth in wells or tubes with falling amounts of substance.

Experiment [2] has as its system Fusarium verticillioides. Nature of the experiment: Antifungal activity against Fusarium verticillioides assessed as growth inhibition after 48 hr by inverted light microscopic analysis. It is filed as functional, organism-based. The gist of the method: as §1
In experiment [3] the test system is Fusarium verticillioides. The experiment in a line: Antifungal activity against Fusarium verticillioides assessed as growth inhibition at 0.2 mg/mL after 48 hr by inverted light microscopic analysis. It is filed as functional. The note with it: read-out: GI. The essentials: as §1
For experiment [4], the system named is Fusarium verticillioides. Nature of the experiment: Antifungal activity against Fusarium verticillioides assessed as growth inhibition at 0.6 mg/mL after 48 hr by inverted light microscopic analysis. The note with it: read-out: GI. The format is functional. The essentials:
as §1

Experiment [5] deals with Fusarium verticillioides. The experiment in a line: Antifungal activity against Fusarium verticillioides assessed as growth inhibition at 0.8 mg/mL after 48 hr by inverted light microscopic analysis. It is filed as functional. To be noted: read-out: GI. The gist of the method:
as §1

Experiment [6] relates to Fusarium verticillioides. The experiment in a line: Antifungal activity against Fusarium verticillioides assessed as growth inhibition at 0.4 mg/mL after 48 hr by inverted light microscopic analysis. To be noted: read-out: GI. The format is functional. The essentials:
as §1

In brackets after ≈: the same amount, converted by molar mass.

Turning to `COc1cc(/C=C/C=O)ccc1O` [CONIFERYL ALDEHYDE], the minimum inhibitory concentration (MIC) – broadly, the least concentration at which growth counts as inhibited – against Fusarium verticillioides [1] was found to be 400 µg/mL (≈ 2240 µM). Besides, in the experiment on Fusarium verticillioides [2], the IC50 – broadly, the midpoint of a concentration-inhibition curve – turned out to be 240 µg/mL (≈ 1350 µM) and the “growth inhibition (GI)” value is “Dose-dependent effect”. Moreover, the inhibition of growth at 200 µg/mL in the experiment with Fusarium verticillioides [3] came out at 20%.

As to `COc1cc(C2OCC3C(c4ccc(O)c(OC)c4)OCC23)ccc1O` (racemic) [(+/-)-PINORESINOL], the MIC in the experiment with Fusarium verticillioides [1] was 1000 µg/mL (≈ 2790 µM). Besides, in the experiment with Fusarium verticillioides [2], the IC50 was determined as 760 µg/mL (≈ 2120 µM) and the “growth inhibition (GI)” value is “Dose-dependent effect”. Moreover, the inhibition of growth at 600 µg/mL in the experiment with Fusarium verticillioides [4] stood at 20%. The inhibition of growth at 800 µg/mL in the experiment on Fusarium verticillioides [5] is 40%.

With `COc1cc(C=O)ccc1O` [VANILLIN], the inhibition of growth at 400 µg/mL in the experiment with Fusarium verticillioides [6] was determined as 65%. In the experiment with Fusarium verticillioides [1], this molecule showed a minimal inhibitory concentration (MIC) of 600 µg/mL (≈ 3940 µM). Moreover, in the experiment with Fusarium verticillioides [2], the concentration for half-maximal inhibition (IC50) came to 300 µg/mL (≈ 1970 µM) and the “growth inhibition (GI)” value is “Dose-dependent effect”. For the same molecule, the inhibition of growth at 200 µg/mL in the experiment on Fusarium verticillioides [3] amounted to 20%.
